By IC50 is commonly meant the concentration needed to halve the response being measured. As usually defined, the clearance is the volume of plasma or blood freed of the substance per unit of time. As usually defined, the Tmax is the time at which the peak concentration occurs. As a reminder, the Cmax is the peak of the concentration-time curve.

Consider 1 molecule from ChEMBL document CHEMBL5543124, “Lead Compound Development of SRC-3 Inhibitors with Improved Pharmacokinetic Properties and Anticancer Efficacy” (J Med Chem, 2024).

The subject of series [1] is MCF7. Kind of series: Cytotoxicity against human MCF7 cells assessed as inhibition of cell growth incubated for 72 hrs by MTT assay. The series is classed as functional, cell-based. The conditions noted are these: MCF7, 72 h. On the technique in general: Formazan colour is commonly taken as a measure of viable cells.
For series [2], the system named is BT-474. Kind of series: Cytotoxicity against human BT-474 cells assessed as inhibition of cell growth incubated for 72 hrs by MTT assay. The settings on record: BT-474, 72 h. It is filed as functional, cell-based. The procedure, abridged:
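Cells seeded and grown to 70–80% confluence, then exposed for 72 h to a titration series (0.2–1000 nM). Viability read by MTT relative to untreated cells, with 6 replicates per concentration. IC50 fitted with a Hill-slope model.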

Series [3] is described as follows: Clearance in CD-1 mouse at 1 mg/kg,iv administration measured upto 48 hrs by LC-MS/MS analysis. It is filed as ADME, organism-based. The conditions noted are these: in vivo. Put shortly: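 Single intravenous bolus in ICR male mice (n = 3, 6 weeks); dosing solution 0.5 mg/mL in 20% DMSO, 16% PEG, 4% dextrose in PBS. Tail-vein blood (10 μL) taken at 2, 5, 15, 30 min and 1, 2, 4, 8, 24, 48 h. Plasma quantified by LC-MS/MS against a 0.5–1000 ng/mL calibration; parameters from non-compartmental analysis.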

Series [4] is described as follows: Tmax in CD-1 mouse at 10 mg/kg,po administration measured upto 48 hrs by LC-MS/MS analysis. It is filed as ADME, organism-based. The settings on record: in vivo. Put shortly: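 Male ICR mice (n=3) dosed by oral gavage at 10 mg/kg from a 1 mg/mL solution in 20% DMSO/16% PEG/4% dextrose in PBS. Tail-vein blood (10 μL) drawn at 15 and 30 min and at 1, 2, 4, 8, 24 and 48 h. Plasma quantified by LC-MS/MS against calibration standards. Parameters from non-compartmental extravascular model.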

Series [5] in a line: Cmax in CD-1 mouse at 10 mg/kg,po administration measured upto 48 hrs by LC-MS/MS analysis. It is filed as ADME, organism-based. The conditions noted are these: in vivo. Put shortly: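 Oral gavage in ICR male mice (n = 3); dosing solution 1 mg/mL in 20% DMSO, 16% PEG, 4% dextrose in PBS. Tail-vein blood (10 μL) taken at 15, 30 min and 1, 2, 4, 8, 24, 48 h. Plasma quantified by LC-MS/MS against a 0.5–1000 ng/mL calibration; parameters from a non-compartmental extravascular model.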

For series [6], the target named is Prostaglandin G/H synthase 1 (Homo sapiens, UniProt P23219). Kind of series: Inhibition of COX1 (unknown origin). The series is classed as toxicity. The procedure, abridged:
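Tested in a commercial off-target safety screening panel of 78 targets. Values reported as RC50, taken as IC50 except for agonist mode, where RC50 is EC50.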

In series [7] the target is Nuclear receptor coactivator 3 (Homo sapiens) (UniProt Q9Y6Q9). Kind of series: Inhibition of recombinant His-tagged SRC-3 (unknown origin) expressed in baculovirus assessed as reduction in recruitment of p300 in ER complex at 0.15 uM incubated for 30 mins by pull-down based western blotting analysis. The procedure, abridged: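 Purified baculovirus-expressed His-SRC-3-flag (0.1 μg) preincubated with compound or vehicle for 30 min on ice. Then 0.1 μg recombinant ERα and His-p300 plus ERE-containing DNA oligo and 1 μM 17β-estradiol added, 1 h on ice. ER complexes immunoprecipitated with anti-ERα antibody; SRC-3 and p300 detected by western blot.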

Series [8] concerns MDA-MB-468. Kind of series: Cytotoxicity against human MDA-MB-468 cells assessed as chromatin accessibility alteration observed after 4 hrs by ATAC-seq analysis. The series is classed as functional, cell-based. Put shortly:
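MDA-MB-468 cells treated for 4 h (ATAC-seq) or 12 h (RNA-seq) before chromatin accessibility or transcript profiling.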

Series [9] concerns Panc-1-Luc. Kind of series: Antitumor activity against human Panc-1-Luc cells orthotopically xenografted in SCID mouse assessed as reduction in tumor growth at 10 mg/kg,ip administration once daily for 63 days. The settings on record: time 63.0 day. It is filed as functional, organism-based. Put shortly:
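Panc-1-Luc cells (0.5×10^6) implanted orthotopically in pancreas of male SCID mice (8 weeks). Mice randomized by luciferase imaging (n = 5/group); from day 8 given 10 mg/kg or vehicle daily. Tumor measured weekly by luciferase imaging and calipers (length × width²/2), body weight weekly; tumors harvested at day 63.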
(In general: Xenograft models place foreign cells or tissue in a host animal.)

The test system of series [10] is MDA-PCa-118b. Kind of series: Antitumor activity against patient derived MDA-PCa-118b cells xenografted in SCID mouse assessed as reduction in bone damage at 10 mg/kg,ip administration measured after 4 weeks by X-ray imaging analysis. The series is classed as functional, organism-based. The conditions noted are these: Homo sapiens. The procedure, abridged: (§1)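 AR-PDX 118b cells (1×10^5) injected via intra-femoral artery in male SCID mice (8–9 weeks). After 2 weeks, 10 mg/kg/day ip or vehicle for 4 weeks (n = 9/group). X-ray imaging every two weeks. At the end, femurs CT-scanned (5 per group) with 3D-reconstruction tumor size, and H&E histology used for tumor/femur area ratio.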

Series [11] can be described thus: Antitumor activity against patient derived MDA-PCa-118b cells xenografted in SCID mouse assessed as reduction in ratio of tumor area to femur area at 10 mg/kg,ip administration measured after 4 weeks by CT imaging analysis. The series is classed as functional, Homo sapiens. Further details: scale not given: the % may be the effect or the level left. The procedure, abridged:
as §1

The subject of series [12] is MDA-MB-468. Kind of series: Cytotoxicity against human MDA-MB-468 cells assessed as change in gene expression observed after 12 hrs by RNA-seq assay.

Calls of active or inactive are those of the source. The calls are words filed in the database; no cut-off is given here.

Sequence of Prostaglandin G/H synthase 1 (P23219 whole entry): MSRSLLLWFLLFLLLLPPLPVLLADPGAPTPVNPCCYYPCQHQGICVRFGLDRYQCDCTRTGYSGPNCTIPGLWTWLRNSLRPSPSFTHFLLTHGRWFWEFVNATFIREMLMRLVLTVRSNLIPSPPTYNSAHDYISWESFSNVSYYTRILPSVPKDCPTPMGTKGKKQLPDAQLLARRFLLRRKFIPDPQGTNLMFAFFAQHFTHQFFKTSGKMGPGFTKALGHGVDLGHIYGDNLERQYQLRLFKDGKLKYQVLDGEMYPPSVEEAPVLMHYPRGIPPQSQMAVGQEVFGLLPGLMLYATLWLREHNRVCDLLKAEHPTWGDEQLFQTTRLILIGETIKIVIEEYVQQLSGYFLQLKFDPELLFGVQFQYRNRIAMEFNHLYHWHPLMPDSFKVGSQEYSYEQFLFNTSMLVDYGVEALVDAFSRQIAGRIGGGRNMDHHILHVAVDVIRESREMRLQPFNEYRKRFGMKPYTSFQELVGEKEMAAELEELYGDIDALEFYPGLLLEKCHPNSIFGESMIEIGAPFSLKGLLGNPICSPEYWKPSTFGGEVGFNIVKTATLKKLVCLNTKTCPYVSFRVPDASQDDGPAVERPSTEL
Sequence of Nuclear receptor coactivator 3 (Homo sapiens) (Q9Y6Q9 2-1424 limits assumed): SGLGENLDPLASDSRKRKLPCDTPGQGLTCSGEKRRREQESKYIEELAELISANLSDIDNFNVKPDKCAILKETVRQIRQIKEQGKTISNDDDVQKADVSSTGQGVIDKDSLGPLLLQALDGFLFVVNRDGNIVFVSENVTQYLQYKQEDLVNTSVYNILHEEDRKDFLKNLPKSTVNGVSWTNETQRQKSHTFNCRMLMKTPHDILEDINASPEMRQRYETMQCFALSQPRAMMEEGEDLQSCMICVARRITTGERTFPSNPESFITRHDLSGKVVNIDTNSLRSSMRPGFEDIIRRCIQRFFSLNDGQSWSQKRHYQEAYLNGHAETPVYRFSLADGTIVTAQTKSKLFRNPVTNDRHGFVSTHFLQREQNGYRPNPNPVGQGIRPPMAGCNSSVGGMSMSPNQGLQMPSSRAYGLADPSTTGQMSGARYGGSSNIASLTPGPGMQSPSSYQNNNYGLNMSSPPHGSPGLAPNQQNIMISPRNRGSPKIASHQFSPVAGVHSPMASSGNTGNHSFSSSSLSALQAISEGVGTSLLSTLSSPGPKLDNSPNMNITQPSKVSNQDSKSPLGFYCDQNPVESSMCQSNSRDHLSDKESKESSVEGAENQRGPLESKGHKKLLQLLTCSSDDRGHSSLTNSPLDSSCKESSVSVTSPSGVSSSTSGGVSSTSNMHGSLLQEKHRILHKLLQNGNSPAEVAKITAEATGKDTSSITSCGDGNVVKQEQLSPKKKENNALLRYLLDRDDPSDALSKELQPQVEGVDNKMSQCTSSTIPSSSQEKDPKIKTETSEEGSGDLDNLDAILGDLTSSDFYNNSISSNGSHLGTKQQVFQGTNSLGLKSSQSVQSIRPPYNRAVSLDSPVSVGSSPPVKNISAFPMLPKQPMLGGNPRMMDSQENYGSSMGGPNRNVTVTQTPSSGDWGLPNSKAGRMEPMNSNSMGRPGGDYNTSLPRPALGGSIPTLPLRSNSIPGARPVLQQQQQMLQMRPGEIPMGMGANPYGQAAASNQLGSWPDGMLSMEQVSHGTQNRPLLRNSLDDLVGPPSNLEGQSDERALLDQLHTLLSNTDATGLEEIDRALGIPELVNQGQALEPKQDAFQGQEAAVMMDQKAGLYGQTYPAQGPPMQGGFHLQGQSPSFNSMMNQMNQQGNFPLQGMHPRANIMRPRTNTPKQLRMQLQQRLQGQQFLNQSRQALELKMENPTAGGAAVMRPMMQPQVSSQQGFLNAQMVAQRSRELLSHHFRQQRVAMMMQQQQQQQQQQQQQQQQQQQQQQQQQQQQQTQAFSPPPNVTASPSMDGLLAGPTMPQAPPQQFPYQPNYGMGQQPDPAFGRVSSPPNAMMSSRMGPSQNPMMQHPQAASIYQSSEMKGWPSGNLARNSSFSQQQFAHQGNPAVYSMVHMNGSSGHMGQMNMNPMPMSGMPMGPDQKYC

Take `C/C(=N\N=c1/[nH]c2cc(F)c(F)cc2n1C)c1ccc(F)cn1`: the values for the IC50 in series [1], in [2] and in series [6] were 3.4 nM, 0.8 nM and 3100 nM, respectively. The same molecule returned a clearance in series [3] of 22 mL/min/kg. The Tmax in series [4] stood at 15 min. The molecule also showed a maximum concentration (Cmax) in [5] of 217 ng/mL. Also, the inhibition result in [7] was “Active”. The result in series [8], in [9], in series [10] and in series [12] was Active. Further, the Activity in series [11] is on record as more than 50%.
